# Data taken from PMC1182329 (Nucleic Acids Research, 2005).
# Like-named read-outs stand apart in the source and are kept apart here.
# Key:
# CEM cells = experiment: Uptake kinetics with 125I-labeled conjugates; format: cell-based; conditions: slope of Hill plot of uptake data, 125I-labeled conjugate, room temperature, 30 s
# Procedure, shortened: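 125I-labeled conjugate purified by gel filtration and C18 reverse phase, quantified at A260, and specific radioactivity set with unlabeled conjugate. 1 × 10^6 CEM cells exposed to varying concentrations at room temperature for 30 s, then filtered on glass fiber, washed with PBS. Internalized conjugate measured by gamma counting from specific radioactivity; nH taken from Hill plot slope.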
# [1] = tested on: VSV-G pseudotyped HIV-1 in CEM cells
# [2] = tested on: VSV-G pseudotyped HIV-1 virions; conditions: 1 h
# TAR-RNA = experiment: Gel retardation assay; format: binding, HIV-1; conditions: compared with PNATAR–penetratin and PNATAR–tat conjugates; data not shown
Compound,Hill coefficient (nH) of uptake (CEM cells),inhibition of HIV-1 replication [1] [%],inhibition of HIV-1 replication (words) [1],"IC50 ([1]; VSV-G pseudotyped in CEM cells, 48 h) [nM]",IC50 ([1]; read-out: Antiviral efficacy IC50) [nM],IC50 [2] [nM],binding pattern to TAR-RNA in gel shift assay (TAR-RNA)
CC[C@H](C)[C@H](NC(=O)[C@H](CCCCN)NC(=O)[C@@H](NC(=O)[C@H](CCC(N)=O)NC(=O)[C@H](CCCNC(=N)N)NC(=O)[C@@H](N)CSSC[C@H](NC(C)=O)C(=O)NCCN(CC(=O)NCCN(CC(=O)NCCN(CC(=O)NCCN(CC(=O)NCCN(CC(=O)NCCN(CC(=O)NCCN(CC(=O)NCCN(CC(=O)NCCN(CC(=O)NCCN(CC(=O)NCCN(CC(=O)NCCN(CC(=O)NCCN(CC(=O)NCCN(CC(=O)NCCN(CC(=O)NCCN(CC(N)=O)C(=O)Cn1cc(C)c(=O)[nH]c1=O)C(=O)Cn1ccc(N)nc1=O)C(=O)Cn1cc(C)c(=O)[nH]c1=O)C(=O)Cn1cnc2c(N)ncnc21)C(=O)Cn1cnc2c(=O)[nH]c(N)nc21)C(=O)Cn1cnc2c(N)ncnc21)C(=O)Cn1ccc(N)nc1=O)C(=O)Cn1cc(C)c(=O)[nH]c1=O)C(=O)Cn1ccc(N)nc1=O)C(=O)Cn1cnc2c(=O)[nH]c(N)nc21)C(=O)Cn1cnc2c(=O)[nH]c(N)nc21)C(=O)Cn1cnc2c(N)ncnc21)C(=O)Cn1ccc(N)nc1=O)C(=O)Cn1ccc(N)nc1=O)C(=O)Cn1ccc(N)nc1=O)C(=O)Cn1cc(C)c(=O)[nH]c1=O)[C@@H](C)CC)C(=O)N[C@@H](Cc1c[nH]c2ccccc12)C(=O)N[C@@H](Cc1ccccc1)C(=O)N[C@@H](CCC(N)=O)C(=O)N[C@@H](CC(N)=O)C(=O)N[C@@H](CCCNC(=N)N)C(=O)N[C@@H](CCCNC(=N)N)C(=O)N[C@@H](CCSC)C(=O)N[C@@H](CCCCN)C(=O)N[C@@H](Cc1c[nH]c2ccccc12)C(=O)N[C@@H](CCCCN)C(=O)N[C@@H](CCCCN)C(=O)O [PNATAR–penetratin],1.8,~50,did not inhibit,800,800,28,
CC(=O)N[C@@H](CSSC[C@H](N)C(=O)NCC(=O)N[C@@H](CCCNC(=N)N)C(=O)N[C@@H](CCCCN)C(=O)N[C@@H](CCCCN)C(=O)N[C@@H](CCCNC(=N)N)C(=O)N[C@@H](CCCNC(=N)N)C(=O)N[C@@H](CCC(N)=O)C(=O)N[C@@H](CCCNC(=N)N)C(=O)N[C@@H](CCCNC(=N)N)C(=O)N[C@@H](CCCNC(=N)N)C(=O)N1CCC[C@H]1C(=O)N1CCC[C@H]1C(=O)N[C@@H](CCC(N)=O)C(=O)O)C(=O)NCCN(CC(=O)NCCN(CC(=O)NCCN(CC(=O)NCCN(CC(=O)NCCN(CC(=O)NCCN(CC(=O)NCCN(CC(=O)NCCN(CC(=O)NCCN(CC(=O)NCCN(CC(=O)NCCN(CC(=O)NCCN(CC(=O)NCCN(CC(=O)NCCN(CC(=O)NCCN(CC(=O)NCCN(CC(N)=O)C(=O)Cn1cc(C)c(=O)[nH]c1=O)C(=O)Cn1ccc(N)nc1=O)C(=O)Cn1cc(C)c(=O)[nH]c1=O)C(=O)Cn1cnc2c(N)ncnc21)C(=O)Cn1cnc2c(=O)[nH]c(N)nc21)C(=O)Cn1cnc2c(N)ncnc21)C(=O)Cn1ccc(N)nc1=O)C(=O)Cn1cc(C)c(=O)[nH]c1=O)C(=O)Cn1ccc(N)nc1=O)C(=O)Cn1cnc2c(=O)[nH]c(N)nc21)C(=O)Cn1cnc2c(=O)[nH]c(N)nc21)C(=O)Cn1cnc2c(N)ncnc21)C(=O)Cn1ccc(N)nc1=O)C(=O)Cn1ccc(N)nc1=O)C(=O)Cn1ccc(N)nc1=O)C(=O)Cn1cc(C)c(=O)[nH]c1=O [PNATAR–tat-peptide],,,,,,37,
Ac-Cys-TCC-CAG-GCT-CAG-ATC-T [PNATAR],,,,,,,same binding pattern
